Consider nine compounds from ChEMBL document CHEMBL1139917, “Synthesis of isoquinuclidine analogs of chloroquine: antimalarial and antileishmanial activity” (Bioorg Med Chem, 2007).

As a reminder, the IC50 is the concentration that inhibits the measured activity by half. A high value points to weaker potency. The IC90 is the concentration needed for an effect of 90%. A higher IC90 goes with a need for much substance.

≈ marks a conversion by molar mass, not a printed value.

The subject of data set [1] is Plasmodium falciparum. Description: Antimalarial activity against chloroquine-sensitive Plasmodium falciparum D6. The class given is functional, organism-based. The gist of the method: (§1)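 P. falciparum D6 (Sierra Leone, chloroquine-sensitive) and W2 (Indochina, chloroquine-resistant) clones were kept in type A human RBCs and subcultured daily. The assay used infected-cell suspensions at 2% parasitemia and 2% hematocrit in 96-well microplates, run in duplicate across several concentrations. IC50 was taken from dose curves. Artemisinin and chloroquine served as drug controls, with DMSO as vehicle control.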

The nature of data set [2]: Selectivity index, ratio of IC50 for Vero cells to IC50 for chloroquine-sensitive Plasmodium falciparum D6. It counts as functional. The gist of the method: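 Ratio of Vero cell cytotoxicity (Neutral Red, run in parallel) to activity against P. falciparum D6 (Sierra Leone, chloroquine-sensitive). Parasite assay: D6 grown in type A human RBCs, subcultured daily; infected cells at 2% parasitemia, 2% hematocrit in 96-well plates; duplicate wells at several concentrations. IC50 from dose curves; DMSO vehicle control.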

For data set [3], the system named is Plasmodium falciparum. Description: Antimalarial activity against chloroquine-resistant Plasmodium falciparum W2. It counts as functional, organism-based. The gist of the method: as §1
Data set [4] in a line: Selectivity index, ratio of IC50 for Vero cells to IC50 for chloroquine-resistant Plasmodium falciparum W2. It counts as functional. In outline:
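Vero (monkey kidney fibroblast) cytotoxicity was run in parallel with the P. falciparum W2 assay using the Neutral Red assay, with IC50 taken from growth inhibition curves. The selectivity index is the Vero IC50 divided by the W2 IC50.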

Data set [5] concerns Vero. In words: Cytotoxicity against Vero cells by neutral red assay. To be noted: chlorocebus sabaeus. The class given is cell-based. The gist of the method: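 VERO (monkey kidney fibroblast) cells tested in parallel with the antiparasitic assays. Viability read by Neutral Red assay. IC50 computed from growth inhibition curve.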
Data set [6] concerns Leishmania donovani. Description: Antileishmanial activity against Leishmania donovani promastigotes after 72 hrs by Alamar blue assay. It counts as functional, organism-based. The gist of the method:
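Leishmania donovani promastigote culture at 2 × 10⁶ cells/mL, 96-well format; compounds diluted in DMSO. Incubation 72 h at 26 °C. Growth read by Alamar blue adapted to fluorometric readout. Pentamidine and amphotericin B as standard agents. IC50 computed from growth inhibition curve.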
On the technique in general: Resazurin is reduced to fluorescent resorufin, in cell work by metabolically active cells.

Turning to `CN1CC2CCC1C(CNc1ccnc3cc(Cl)ccc13)C2` (stereo not drawn), the results for the half-inhibitory concentration (IC50) in data set [1], in data set [3] and in data set [6] were 0.0038 µg/mL (≈ 0.012 µM), 0.004 µg/mL (≈ 0.0127 µM) and 3 µg/mL (≈ 9.5 µM), respectively. Further, the “Ratio IC50” value is on record as >1252.3 in data set [2] and >1190 in data set [4]. Also, the Activity result in data set [5] was “Non-toxic”. The IC90 in data set [6] is 6.5 µg/mL (≈ 20.6 µM).
Take `CN(C)CC1CC2CCC1N(c1ccnc3cc(Cl)ccc13)C2` (stereo not drawn): the IC50 was 0.012 µg/mL (≈ 0.0364 µM) in data set [1], 0.018 µg/mL (≈ 0.0546 µM) in data set [3] and 1.9 µg/mL (≈ 5.76 µM) in data set [6]. Moreover, the “Ratio IC50” value is given as >396.7 in data set [2] and >264.4 in data set [4]. Moreover, the Activity result in data set [5] is “Non-toxic”. This compound also displayed an IC90 in data set [6] of 6 µg/mL (≈ 18.2 µM).
Turning to `CCNCC1CC2CCC1N(c1ccnc3cc(Cl)ccc13)C2` (stereo not drawn), the values for the half-inhibitory concentration (IC50) in data set [1], in data set [3] and in data set [6] were 0.28 µg/mL (≈ 0.849 µM), 0.11 µg/mL (≈ 0.333 µM) and 7.2 µg/mL (≈ 21.8 µM), respectively. The “Ratio IC50” value in data set [2] is listed as >17; in data set [4] it was >43.2. For the same compound, the Activity result in data set [5] is listed as “Non-toxic”. In data set [6], this compound returned an IC90 of 29 µg/mL (≈ 87.9 µM).
Turning to `CCN(CC)CC1CC2CCC1N(c1ccnc3cc(Cl)ccc13)C2` (stereo not drawn), the half-maximal inhibitory concentration (IC50) was 0.31 µg/mL (≈ 0.866 µM) in data set [1], 0.2 µg/mL (≈ 0.559 µM) in data set [3] and 3.8 µg/mL (≈ 10.6 µM) in data set [6]. Moreover, the entries for the “Ratio IC50” value in data set [2] and in data set [4] were >15.4 and >23.8, respectively. For the same compound, in data set [5], the Activity result is “Non-toxic”. The compound also came in with a concentration for an effect of 90% (IC90) in data set [6] of 8 µg/mL (≈ 22.4 µM).
With `C[C@@H]1[C@H](O)[C@@H](C)/C=C/C=C/C=C/C=C/C=C/C=C/C=C/[C@H](O[C@@H]2O[C@H](C)[C@@H](O)[C@H](N)[C@@H]2O)C[C@@H]2O[C@](O)(C[C@@H](O)C[C@@H](O)[C@H](O)CC[C@@H](O)C[C@@H](O)CC(=O)O[C@H]1C)C[C@H](O)[C@H]2C(=O)O` [AMPHOTERICIN B], in data set [6], the midpoint of inhibition, the IC50, lay at 0.18 µg/mL (≈ 0.195 µM) and the concentration for an effect of 90% (IC90) came to 1.8 µg/mL (≈ 1.95 µM).
For `NCC1CC2CCC1N(c1ccnc3cc(Cl)ccc13)C2` (stereo not drawn), the results for the IC50 in data set [1], in data set [3] and in data set [6] were 0.13 µg/mL (≈ 0.431 µM), 0.18 µg/mL (≈ 0.596 µM) and 4.2 µg/mL (≈ 13.9 µM), respectively. The figures for the “Ratio IC50” value in data set [2] and in data set [4] were >36.6 and >26.4, respectively. Besides, the Activity entry in data set [5] is reported as “Non-toxic”. This compound showed a 90% effect concentration (IC90) in data set [6] of 20 µg/mL (≈ 66.3 µM).
In the case of `N#CC1CC2CCC1N(c1ccnc3cc(Cl)ccc13)C2` (stereo not drawn), the values for the IC50 in data set [1], in data set [3] and in data set [6] were 0.35 µg/mL (≈ 1.18 µM), 0.17 µg/mL (≈ 0.571 µM) and 16 µg/mL (≈ 53.7 µM), respectively. For the same compound, the “Ratio IC50” value is >13.6 in data set [2] and >28 in data set [4]. The Activity entry in data set [5] is “Non-toxic”. Moreover, the concentration for an effect of 90% (IC90) in data set [6] is 33 µg/mL (≈ 111 µM).
Turning to `C[C@@H]1CC[C@H]2[C@@H](C)C(=O)O[C@@H]3O[C@@]4(C)CC[C@@H]1[C@]32OO4` [ARTEMISININ], the half-inhibitory concentration (IC50) was found to be 0.0036 µg/mL (≈ 0.0128 µM) in data set [1] and 0.0018 µg/mL (≈ 0.00638 µM) in data set [3].
With `N=C(N)c1ccc(OCCCCCOc2ccc(C(=N)N)cc2)cc1` [PENTAMIDINE], in data set [6], the half-maximal inhibitory concentration (IC50) is 2.8 µg/mL (≈ 8.22 µM) and it took 10 µg/mL (≈ 29.4 µM) to reach the 90% level (IC90).
